Data from ChEMBL document CHEMBL4699414, “Hit-to-lead optimization of novel benzimidazole phenylacetamides as broad spectrum trypanosomacides” (RSC Med Chem, 2020).

Columns and labels:
[1] = Cytotoxicity against human HepG2 cells assessed as reduction in cell viability measured after 48 hrs by CellTiter-Glo assay; format: cell-based
Procedure, shortened: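 HepG2 human hepatoma cells from GSK Biological Reagents and Assay Development (Stevenage, UK); viability read-out per earlier method.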

[2] = Cytotoxicity against rat H9c2 cells assessed as reduction in cell viability; format: cell-based
[3] = Lipophilicity, logP of the compound; format: physicochemical; settings: octanol/water
HEK293 = assay: Cytotoxicity against human HEK293 cells assessed as reduction in cell viability measured after 48 hrs by resazurin assay relative to control; format: cell-based; settings: hek293, 48 h
Procedure, shortened: (§1)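 HEK293 cells from ATCC; Alamar Blue viability read-out run per earlier method.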

[4] = test system: Trypanosoma brucei brucei; assay: Antitrypanosomal activity against Trypanosoma brucei brucei Lister 427 assessed as parasite growth inhibition measured after 48 hrs by alamar blue assay; settings: Lister 427, 48 h
Trypanosoma cruzi [5] = assay: Antitrypanosomal activity against Trypanosoma cruzi infected in rat H9c2 infected with trypomastigotes from parasite-infected monkey LLC-MK2 cells measured after 72 hrs by DRAQ5 DNA dye based microscopic imaging analysis; format: functional, organism-based; settings: H9c2, 72 h
[6] = Cytotoxicity against human HEK293 cells assessed as reduction in cell viability measured after 48 hrs by resazurin assay; format: cell-based; procedure, shortened: as §1
Trypanosoma cruzi [7] = assay: (§2) Antitrypanosomal activity against recombinant Trypanosoma cruzi intracellular amastigotes expressing beta-galactosidase infected in mouse NIH/3T3 cells assessed as parasite growth inhibition incubated for 4 days by resorufin-beta-D-galactopiranoside substrate based fluorescence assay; format: functional, organism-based; settings: NIH3T3, 96 h
[8] = Selectivity index, ratio of CC50 for rat H9c2 cells assessed as reduction in cell viability to IC50 for Trypanosoma cruzi infected in rat H9c2 infected with trypomastigotes from parasite-infected monkey LLC-MK2 cells measured after 72 hrs by DRAQ5 DNA dye based microscopic imaging analysis; format: toxicity; settings: read-out: Ratio CC50/IC50
[9] = as §2, with “Selectivity index, ratio of CC50 for mouse NIH/3T3 cells to IC50 for” for “Antitrypanosomal activity against”; format: toxicity, cell-based; settings: time 4 day, read-out: Ratio CC50/IC50
[10] = Selectivity index, ratio of CC50 for human HEK293 cells assessed as reduction in cell viability measured after 48 hrs by resazurin assay to IC50 for Trypanosoma brucei brucei Lister 427 […] assessed as parasite growth inhibition measured after 48 hrs by alamar blue assay; format: toxicity, cell-based; settings: read-out: Ratio CC50/IC50

logP [3]	IC50 [4]	IC50 (Trypanosoma cruzi [5])	IC50 (Trypanosoma cruzi [7])	SMILES	CC50 at 48 h [1]	CC50 [2]	Activity (HEK293)	CC50 at 48 h [6]	selectivity ratio at 72 h [8]	selectivity ratio at 96 h [9]	selectivity ratio at 48 h [10]
5.5	19 µM	10 µM	–	CCCn1c(NC(=O)Cc2ccc(Cl)cc2)nc2c(Br)cccc21	> 50 µM	> 50 µM	54 µM	–	–	–	–
5.3	4.4 µM	0.5 µM	–	CCCn1c(NC(=O)Cc2ccc(Cl)cc2)nc2cc(Cl)ccc21	> 50 µM	7.94 µM	84 µM	–	–	–	–
4.2	3.1 µM	2.5 µM	–	CCn1c(NC(=O)Cc2ccc(Cl)cc2)nc2ccccc21	> 50 µM	40 µM	–	> 83 µM	–	–	–
4.7	–	–	0.63 µM	CCCn1c(NC(=O)Cc2ccc(Cl)cc2)nc2ccccc21	> 50 µM	> 50 µM	–	> 83 µM	40	79	50
